Only some compounds are listed: those with a hit (about 2% of all), similar ones and a draw of the others.
XiGFP reactiv: reactivates the inactive X chromosome in mouse fibroblasts; XiGFP mouse fibroblasts, % GFP-positive cells imaging, 3 d; cells co-treated with 5-aza-dC sensitizer; scaled so ellipticine positive control = 100%; activation, % at 7.58 µM; hit rate 0.055% among 360,000; AID 743238;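 active means mean normalized replicate activation at least 10% and every replicate at or above 10%; inconclusive means only one of the two criteria met; inactive means mean below 10% and not all replicates reach 10%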;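 further: 0% = median of on-plate neutral control wells and 100% = ellipticine 6 µM median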
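Assay system: SV40-immortalized XiGFP fibroblast cells, line 68-5-11; buffer or medium: DMEM plus 5-aza-dC sensitizer; compound: one concentration, pinned; timing: compounds 3 days, fix/stain 15 min at room temperature; benchmarks: positive control ellipticine, 6 µM final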
E-selectin induc: E-selectin induction on HUVECs; P16581; HUVEC E-selectin immunofluorescence imaging; normalized: neutral wells 0, TNF-alpha wells 100; activation, % at 7.58 µM; hit rate 0.37% among 260,000; AID 686992;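 active means mean E-selectin-positive cell signal at least 10% of the positive control, reached in at least 60% of replicates, without over 20% cell loss; inconclusive means no rule given, readout overlaps actives, possibly toxicity-flagged; inactive means the rest, including those meeting only one limit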
Target sequence (P16581 whole entry, looked up): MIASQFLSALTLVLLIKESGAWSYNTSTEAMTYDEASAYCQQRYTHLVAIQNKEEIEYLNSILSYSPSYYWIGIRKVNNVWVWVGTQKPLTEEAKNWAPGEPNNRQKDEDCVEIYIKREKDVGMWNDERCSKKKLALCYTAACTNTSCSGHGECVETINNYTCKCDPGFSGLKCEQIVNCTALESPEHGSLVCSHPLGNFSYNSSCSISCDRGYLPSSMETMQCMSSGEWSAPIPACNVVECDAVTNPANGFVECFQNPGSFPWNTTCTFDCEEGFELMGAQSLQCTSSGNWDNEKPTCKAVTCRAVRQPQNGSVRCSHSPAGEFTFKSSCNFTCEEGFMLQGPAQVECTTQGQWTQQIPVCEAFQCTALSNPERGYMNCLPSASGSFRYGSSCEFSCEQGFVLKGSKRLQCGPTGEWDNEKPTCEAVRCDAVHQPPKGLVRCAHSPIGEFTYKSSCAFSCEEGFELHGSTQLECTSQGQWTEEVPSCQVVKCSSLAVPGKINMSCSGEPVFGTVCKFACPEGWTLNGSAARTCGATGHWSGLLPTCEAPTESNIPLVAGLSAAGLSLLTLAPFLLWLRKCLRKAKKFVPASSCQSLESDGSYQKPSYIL
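Assay system: HUVEC primary endothelial cells. Input: 3,000 HUVEC seeded per well. Doses: one compound dose added by pin transfer. Read-out basis: % PE-positive cells. Benchmarks: TNF-alpha high, DMSO low. Detection: immunofluorescence imaging. Buffer or medium: EGM-2, gelatin.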
S100A4 MyoIIA: blocks human S100A4 binding to myosin IIA peptide | P26447 | AID 652163 | S100A4/TAMRA-MyoIIA peptide fluorescence polarization | inhibition, % at 10.7 µM | hit rate 0.14% among 360,000;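 active means mean inhibition of at least 70% across replicates, with every replicate also reaching that level; inconclusive means mean inhibition reaches 70% but some replicates fall short; inactive means mean inhibition below 70%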
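Compound dosing: one dose per compound; test system: human S100A4 monomer with TAMRA-labelled myosin IIA peptide; probe or stimulus: TAMRA-labelled myosin IIA heavy-chain peptide probe, 5 nM; medium: HEPES buffer with Ca2+, pH 7.2; schedule: 5 min incubation before reading; benchmarks: neutral control DMSO, positive control TFP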
DENV2 CPE rescue: inhibitors of DENV2 cytopathic effect; CPE inhibition, % at 9.99 µM; AID 651640; hit rate 1.7% among 350,000; DENV2-infected cells, cytopathic effect rescue, plate reader; in the data active means CPE inhibition above about 20%, passing the limit was not always enough; inconclusive means no clear call, values can overlap the other calls; tested in BHK-21 cells;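 further: 0% = median of neutral control wells and 100% = median of positive control wells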
The depositor's hits bear a star; ? = inconclusive; . = no result shown; ! = repeats disagree.

SMILES	XiGFP reactiv	E-selectin induc	S100A4 MyoIIA	DENV2 CPE rescue
Cc1cc(C)n2c(Nc3ccc4c(c3)OCCO4)c(CC(C)C)nc2n1	0	2	1	46*
Cc1c(/C=N/NC(=O)CNc2ccccc2)c2ccccn2c1C(=O)c1ccncc1	0	.	-13	35*
CCCC(=O)Nc1ccc2c(c1)OC[C@@H](C)N(Cc1ccccn1)C[C@H](C)[C@@H](OC)CN(C)C2=O	0	0	0	64*
C[C@H](O)[C@@H]1CN2CCc3c([nH]c4ccccc34)[C@@H]2C[C@@H]1N(C)C(=O)Nc1ccc(Br)cc1	.	0	-2	9
C=CCN1C(=O)[C@]2(O[C@H](CCO)[C@@H]([Si](C)(C)c3ccc(OC)cc3)[C@@H]2C)c2cc(I)ccc21	.	.	9	0
COCC(=O)NC[C@@H]1[C@@H](c2ccc(C3=CCCC3)cc2)[C@@H](CO)N1C(=O)C1CC1	1	0	1	25*
COc1cccc(C#Cc2cnc3c(c2)C(=O)N([C@@H](C)CO)C[C@@H](C)[C@@H](CN(C)C)O3)c1	0	0	0	5
Cc1cccc(CCNC(=O)C2CCCN(S(=O)(=O)c3cnc[nH]3)C2)c1 (stereo not drawn)	0	.	1	1
C[C@H](CO)N1C[C@H](C)[C@@H](CN(C)S(=O)(=O)c2cn(C)cn2)Oc2ccc(NC(=O)Nc3cccc4ccccc34)cc2CC1=O	0	0	-3	86*
C[C@@H]1CCCCO[C@@H](CN(C)C(=O)Nc2ccc3c(c2)OCO3)[C@@H](C)CN([C@H](C)CO)C(=O)c2cc(NC(=O)c3ccccc3)ccc2O1	0	0	3	20*
Cc1ccnc(NC(=O)c2ccc(Cl)c(S(=O)(=O)N3CCCC3)c2)c1	0	0	57	61*
O=C(NCc1ccccc1F)[C@H]1N[C@H]2c3ccc(-c4ccccc4F)c(=O)n3C[C@H]2[C@@H]1CO	0	0	21	82*
O=c1cc(CSc2ccccc2)[nH]c2ccccc12	0	0	-25	-4
COc1ccc(S(=O)(=O)Nc2ccc3c(c2)C(=O)N([C@H](C)CO)C[C@@H](C)[C@@H](CN(C)C(=O)Nc2ccc(C(F)(F)F)cc2)OCCCC[C@@H](C)O3)cc1	0	0	-6	53*
O=C(O)/C=C/c1cccc(NC(=O)Nc2ccc([N+](=O)[O-])cc2)c1	0	0	-3	0
N#C[C@H]1[C@@H](c2ccccc2-c2cccc(F)c2)[C@H](CO)N1C(=O)C1CCCC1	0	0	1	-6
N#Cc1cc2cc3c(cc2nc1Cl)OCCO3	0	0	-2	41*
COc1cc(SC)ccc1C(=O)N1CCCc2ccccc21	0	.	-1	2
COc1ccc(-n2nc(C)c3onc(C)c3c2=O)cc1	0	5	3	3
CSc1ccccc1NC(=O)CN(C)CC(=O)Nc1ccccc1N1CCOCC1	0	.	1	1
O=C(NC1CC1)c1ccc(NC(=O)C2CCCC2)cc1	0	0	-4	72*
Cc1noc(C)c1NC(=O)N[C@H]1CC[C@H](CCNC(=O)C2CCCC2)O[C@@H]1CO	0	0	1	20*
COc1ccc(S(=O)(=O)N(C)C[C@@H]2Oc3c(NC(=O)CCCCCC(=O)Nc4ccccc4N)cccc3C(=O)N([C@H](C)CO)C[C@H]2C)cc1	0	-1	56	32*
O=C(NCCc1ccccc1)c1ccccc1NC(=O)C1CCCCC1C(=O)O (stereo not drawn)	0	7	5	44*
CNc1cncc(-c2cccc(C(C)=O)c2)n1	0	0	1	31*
SMILES	XiGFP reactiv	E-selectin induc	S100A4 MyoIIA	DENV2 CPE rescue
C[C@@H]1CCCCO[C@H](CN(C)Cc2ccc(Cl)c(Cl)c2)[C@@H](C)CN([C@H](C)CO)C(=O)c2cc(NS(=O)(=O)c3ccccc3)ccc2O1	0	0	-3	32*
C[C@@H]1CN([C@H](C)CO)C(=O)c2cc(NS(C)(=O)=O)ccc2O[C@H]1CN(C)C(=O)NC1CCCCC1	-1	.	4	2
COc1ccc(S(=O)(=O)NC2CC(=O)N(c3ccc4c(c3)OCCO4)C2)cc1 (stereo not drawn)	0	.	7	-2
COc1ccc2[nH]c3c(c2c1)CCC/C3=N\N	0	0	0	2
O=C(Nc1ccc(F)cc1)N[C@@H]1CC[C@H](CC(=O)N2CCCCC2)O[C@@H]1CO	0	0	3	-1
CCc1cc(=O)oc2cc(OCC(=O)NC3CC(C)(C)NC(C)(C)C3)ccc12	0	.	2	36*
Cc1cc(=O)oc2cc(OCC(=O)NC3CC(C)(C)NC(C)(C)C3)ccc12	1	.	0	4
COC(=O)c1ccc2nc(-c3ccc(F)cc3)c(Cc3ccccc3OC)n2c1	0	0	-7	50*
O=C(Nc1ccncc1)Nc1ccc(Cl)cc1Cl	0	4	29	71*
COCC#Cc1cnc2c(c1)C(=O)N([C@H](C)CO)C[C@H](C)[C@H](CN(C)C(=O)C1CCC1)O2	0	1	133*	17
COc1ccc(/C=C2/C(=O)N(c3cccc(F)c3)N=C2C)c(OC)c1	0	.	3	37*
O=C(NNC(=O)NC1CCCCC1)NC1CCCCC1	0	1	-4	-4
CC(C)c1ccc(NC(=O)Nc2nc(C(N)c3ccccc3Cl)cs2)cc1 (stereo not drawn)	1	0	-10	23*
C[C@H](CO)N1C[C@H](C)[C@H](CN(C)C(=O)Nc2ccc3c(c2)OCO3)OCCCC[C@H](C)Oc2ccc(NC(=O)Cc3ccccc3)cc2C1=O	-1	0	.	-5
CC(C)(C)NC(=O)c1ccccc1NC(=O)C1CC(=O)N(C2CCCCC2)C1 (stereo not drawn)	0	0	-3	7
CC1=NN(c2nc(N)nc(/C(C#N)=C/c3ccc([N+](=O)[O-])o3)n2)C(C)(C)C1	73*	1	-6	-4
Cc1ccc2c(C)nc(Nc3nc(CSc4nc5ccccc5s4)cc(=O)[nH]3)nc2c1	.	0	-13	3
COc1ccc(OC)c(NC(=O)NNS(=O)(=O)c2ccc(C)cc2C)c1	0	-1	-2	23*
CCCN(CCC)CCCNC(=O)c1cc2c(=O)n(CC)c3ccccc3c2s1	0	.	-2	-4

Source: PubChem BioAssay (Broad Institute)
